APJ antag: APJ receptor antagonism; P35414; CHO-K1 APJ beta-arrestin complementation, luminescence; inhibition, % at 20 µM; 330,000 compounds, 0.32% hits; AID 2521;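 active means inhibition above about 40% at 20 µM, limit read from the data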;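 further: cells challenged with 10 nM apelin-13 agonist together with compound; plate controls were apelin-13 plus DMSO wells for no effect and DMSO wells lacking apelin-13 for full effect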
B2AR ag: human beta-2 adrenergic receptor agonism by FAP. response, % (no concentration beside the values). P07550. 340,000 compounds, 0.43% hits. Am2.2-beta2AR cells, FAP receptor internalization, flow cytometry;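 active means response above a set limit, near 3 SD of response in nonfluorescent compounds, cut at about 42% in these data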
PfG6PD inh: PfG6PD (Plasmodium falciparum) enzyme inhibition; PfGluPho enzyme, NADPH resazurin-diaphorase fluorescence; inhibition, % at 20 µM; 350,000 compounds, 0.78% hits;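 active means inhibition reaching at least a set limit at 20 µM in the primary screen, cut at about 59% in these data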;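 further: 0% = DMSO wells with substrate and 100% = DMSO wells lacking glucose-6-phosphate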
CXCR6 block: blocks human CXCR6 beta-arrestin recruitment; 360,000 compounds, 0.36% hits; AID 602244; O00574; inhibition, % at 20 µM; CHO-K1 PathHunter CXCR6 beta-arrestin, luminescence; in the data active means inhibition above about 34%, passing the limit was not always enough;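 further: antagonist mode with CXCL16 agonist at 10 nM final; 0% = 10 nM CXCL16 with DMSO and 100% = unstimulated wells without agonist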
Target sequence (O00574 whole entry, looked up): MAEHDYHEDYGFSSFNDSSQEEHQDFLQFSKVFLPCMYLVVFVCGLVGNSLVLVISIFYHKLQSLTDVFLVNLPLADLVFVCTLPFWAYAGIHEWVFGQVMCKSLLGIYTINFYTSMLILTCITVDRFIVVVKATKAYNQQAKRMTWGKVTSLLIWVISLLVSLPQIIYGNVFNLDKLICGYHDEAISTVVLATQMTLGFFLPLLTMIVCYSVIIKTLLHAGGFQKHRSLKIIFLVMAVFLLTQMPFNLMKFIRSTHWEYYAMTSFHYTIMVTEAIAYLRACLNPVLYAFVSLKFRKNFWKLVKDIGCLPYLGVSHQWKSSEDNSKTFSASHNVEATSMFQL
CCR6 antag: antagonists of human CCR6 receptor; P51684; CHO-K1 CCR6 PathHunter beta-arrestin, luminescence, CCL20-stimulated; inhibition, % at 20 µM; 340,000 compounds, 0.49% hits;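 active means compounds whose inhibition of the agonist-driven luminescence signal at 20 µM reaches about 50%, limit read from the data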;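 further: cells stimulated with CCL20 at 14 nM final; plate controls were DMSO with CCL20 for no effect and DMSO without agonist for full effect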
APJ agonist: agonists of human APJ apelin receptor. 330,000 compounds, 0.11% hits. CHO-K1 APJ PathHunter beta-arrestin, luminescence; 0% DMSO wells, 100% apelin. activation, % at 20 µM;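 active means activation more than six SD over the plate average, tested at 20 µM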;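 further: 0% = DMSO alone and 100% = apelin-13 at 10 nM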
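Test system: CHO-K1 APJ beta-arrestin complementation cell line | Compound: Single test compound dose, 20 µM final, 1% DMSO | Incubation: Compound 90 min 25 °C, reagent 1 h | Measured by: beta-gal luminescence | Read-out basis: APJ–arrestin association signal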
B2AR ag CP1: agonists of human beta-2 adrenergic receptor; shares compounds with B2AR ag; Am2.2-beta2AR cells, FAP surface receptor, flow cytometry; stronger effect = lower value; percent response (surface receptor), % at 10 µM; 1,100 compounds, 25% hits; AID 540358;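 active means surface receptor percent response at or below 58%, roughly 3 SD from nonfluorescent compounds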
FAP fluor counter: counter-screen for beta-2AR agonists: fluorescence in Am2.2 cells | calls only at 10 µM | 1,100 tested, under 10 active | FAP fluorogen flow cytometry, fluorescence counterscreen; stronger effect = lower value | AID 588765 | shares compounds with B2AR ag;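 active means percent response below a set limit in fluorescence channel 1 and below 50% in channel 8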
The depositor's hits bear a star; i = inactive; x = no result given. A selection: hits, their analogues and other compounds. The true share with any hit is near 1.7%.

SMILES | APJ antag | B2AR ag | PfG6PD inh | CXCR6 block | CCR6 antag | APJ agonist | B2AR ag CP1 | FAP fluor counter
O=C(Nc1nnc(-c2cccs2)o1)c1cccc(F)c1 | -25 | 3 | -11 | 33 | 22 | -3 | x | x
NC(=O)C1CCN(S(=O)(=O)c2ccccc2[N+](=O)[O-])CC1 | 16 | 0 | 0 | -1 | -6 | 0 | x | x
CC(=O)Nc1ccc(NC(=O)CCC(=O)OCC(=O)c2ccc(F)cc2)cc1 | 12 | 3 | -1 | 4 | -14 | 6 | x | x
O=C(CSc1ccc(Cl)cc1)Nc1ccccc1N1CCN(C(=O)c2ccccc2)CC1 | -19 | 43* | 5 | 4 | 10 | -3 | 65 | i
CC(C)C#Cc1ccc2c(c1)O[C@@H](CN(C)S(=O)(=O)c1cn(C)cn1)[C@@H](C)CN([C@H](C)CO)S2(=O)=O | x | x | 4 | 1 | x | x | x | x
O=C(COc1ccccc1F)N1c2ccccc2CCc2ccccc21 | -12 | 63* | 22 | 0 | 19 | -5 | 15* | i
CCOc1ccc(S(=O)(=O)N2CCCCC2)cc1NC(=O)C1=COCCO1 | 0 | -2 | -27 | 2 | 11 | -4 | x | x
O=C(NC12CC3CC(CC(C3)C1)C2)c1cccc(OC(F)F)c1 | -2 | 2 | 15 | -14 | 11 | -1 | x | x
Clc1cccc(CN2CCc3c([nH]c4ccccc34)C2)c1 | -33 | 21 | 0 | -4 | 5 | 11 | x | x
COc1ccc(OC)c(S(=O)(=O)N2CCCC(C(=O)NCc3cccnc3)C2)c1 (stereo unspecified) | 2 | 71* | -14 | 2 | 3 | 2 | 92 | i
Cc1onc(-c2ccc(Cl)cc2)c1-c1ccnc(SCC(=O)Nc2cc(Cl)cc(Cl)c2)n1 | -5 | 6 | 2 | 0 | 13 | -4 | x | x
O=Cc1ccc(O)c2ncccc12 | -3 | 9 | 34 | 47* | 45 | 0 | 98 | i
Cc1ccc(Sc2ncccc2C(=O)NCC(c2ccc(F)cc2)N2CCOCC2)c(C)c1 (stereo unspecified) | 4 | 47* | -9 | -1 | 6 | -7 | 97 | i
CCn1c(SCC(=O)Nc2cc(C)on2)nc2c(c1=O)SCC2 | 14 | -9 | -2 | 3 | 14 | 6 | x | x
Cc1ccc(NC(=O)C2(C)CCCN(C(C)C)C2)cc1C (stereo unspecified) | x | x | x | 0 | x | x | x | x
O=[N+]([O-])c1ccc2nc(CCCc3nc4ccc([N+](=O)[O-])cc4[nH]3)[nH]c2c1 | 15 | 54* | 3 | 5 | 12 | -3 | 121 | i
N#CC1=C(N)OC2=C(CCc3ccccc32)C1c1ccccc1 (stereo unspecified) | -20 | 43* | 7 | 10 | 3 | 0 | 28* | i
Cc1ccc(OCc2nnc(SCc3nc4ccccc4[nH]3)n2Cc2ccco2)cc1 | -11 | 104* | 26 | -9 | -11 | 3 | 20* | i
CCCCCCCCCCOC(=O)Cn1c(COc2ccccc2)[n+](C)c2ccccc21 | 5 | 8 | 10 | 12 | 11 | -7 | x | x
Cc1ccc(/C=C2\CCC3=C2OC(N)=C(C#N)C3c2ccc(C)cc2)cc1 (stereo unspecified) | -29 | x | 14 | 8 | 19 | -7 | x | x
CCC1(c2ccc(F)cc2)NC(=O)N(CC(=O)N2CCN(C(=O)c3ccco3)CC2)C1=O (stereo unspecified) | 6 | 3 | 2 | -5 | 9 | 1 | x | x
CCn1c(C)cs/c1=N\S(=O)(=O)c1ccccc1 | 5 | 6 | 5 | -8 | -14 | -2 | x | x
COc1ccc2nc(NC(=O)CSc3nnc(N)s3)sc2c1 | 7 | 75* | -3 | -2 | 2 | 0 | 78 | i
CC(=O)Nc1ccc(-c2cn3c(n2)SCC3)cc1 | -5 | 60* | 7 | 13 | 4 | -3 | 53* | i
C[C@H]1CN([C@@H](C)CO)C(=O)c2cc(-c3ccccc3F)cnc2O[C@@H]1CN(C)C(=O)NC1CCCCC1 | x | x | 18 | -3 | x | x | x | x

Assay outcomes (PubChem BioAssay)
